Screening data deposited in PubChem BioAssay by several laboratories.
Hits are enriched below; roughly 0.7% of the tested compounds scored in any of these assays.
N-glyco inh: increase of ERlucT glycosylation luciferase signal, primary screen, N-linked glycosylation inhibitor project, D54 ERlucT cells, luminescence, set 2; actives 0.23% (n = 360,000); D54 ERlucT glycosylation luciferase reporter, 24 h; percent of 100 nM tunicamycin response; reporter increase, % at 12.5 µM;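 active = mean luciferase reporter signal, scaled so untreated is 0 and the glycosylation-blocking control 100, at or above a set limit in every replicate; inconclusive = mean reaches the limit but not every replicate does; inactive = mean below the limit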;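 also: luciferase carries N-glycosylation sites so blocking glycosylation raises the light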
Vif imaging: HIV Vif self-association inhibitors, primary screen, imaging, HEK293T, single point | HEK293T cells, Vif self-association by quenched fluorescence, 24 h | inhibition, % at 7.49 µM | actives 0.35% (n = 340,000); in the data active = inhibition above about 50%, passing the limit was not always enough; inconclusive = no clear call, values can overlap the other calls; inactive = below about 31%
GC-B act: human GC-B receptor activators, primary screen, HEK293 GC-B cells, cGMP TR-FRET, EC30 CNP; 0% at EC30 CNP, 100% saturating CNP; activation, % at 10 µM; actives 0.11% (n = 370,000); AID 1920062, 2024;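 active = activation at 10 µM reaching about 35% in either raw or pattern-adjusted values, limit read from the data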
CaV13 FRET inh: Primary screen for inhibitors of IQ motif and Ca2+-dependent inactivation inhibitor domain binding in CACNA1D, Förster resonance energy transfer in living cells, …; actives 0.098% (n = 340,000); inhibition, % at 12.3 µM; AID 743397; HEK cells, CFP/YFP FRET ICDI-IQ, plate reader, 10 min; percent FRET-ratio fall versus neutral wells;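 active = mean replicate inhibition of at least 30% and at least 1% of replicates passing that level; inconclusive = only one of the two criteria is met; inactive = neither criterion is met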
XiGFP reactiv: activators of inactive X chromosome reactivation, primary screen, imaging, XiGFP fibroblasts, GFP high-content imaging, set 2 | XiGFP mouse fibroblasts, % GFP-positive cells imaging, 3 d; cells co-treated with 5-aza-dC sensitizer; scaled so ellipticine positive control = 100% | activation, % at 7.58 µM | actives 0.055% (n = 360,000) | AID 743238, 2013;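 active = mean normalized replicate activation at least 10% and every replicate at or above 10%; inconclusive = only one of the two criteria met; inactive = mean below 10% and not all replicates reach 10%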
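Assay system – SV40-immortalized XiGFP fibroblast cells, line 68-5-11 · Buffer or medium – DMEM supplemented with 5-aza-dC as sensitizing agent · Dosing – one concentration, pinned · Benchmarks – positive control ellipticine, 6 µM final · Times – 3 days compound exposure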
NPR1 activator: GC-A stimulated cGMP production enhancers – HEK293 GC-A cells, cGMP TR-FRET, EC30 ANP, primary screen. Atrial natriuretic peptide receptor 1 (Homo sapiens), P16066. 0% at EC30 ANP, 100% saturating ANP. activation, % at 10 µM. actives 0.14% (n = 370,000). AID 1671463, 2021; in the data active = activation above about 40%
Numbers stand for hits; i = inactive; ? = inconclusive; nt = no result shown; + = active, no number.

SMILES	N-glyco inh	Vif imaging	GC-B act	CaV13 FRET inh	XiGFP reactiv	NPR1 activator
CCCC(=O)N1CC2(CCN(Cc3cccnc3)CC2)c2c([nH]c3cc(OC)ccc23)[C@H]1CO	nt	nt	nt	nt	i	nt
OC(CNCc1ccccc1Cl)COc1ccc(F)cc1 (stereo not drawn)	i	65	i	i	i	i
CCN(CC)S(=O)(=O)c1cccc(C(=O)N/N=C/c2ccc([N+](=O)[O-])o2)c1	51	i	i	i	i	i
CCC(=O)Nc1sc2c(c1C(N)=O)CCN(Cc1ccccc1)C2	i	i	i	48	i	i
O=C(/C=C/c1cccc([N+](=O)[O-])c1)c1ccc2c(c1)OCCO2	31	i	i	i	i	i
CCOC(=O)c1c2ccc(OCC(=O)NN)cc2n2ccccc12	i	i	i	+	i	i
Cc1ccc(S(=O)(=O)N[C@@H]2CC[C@H](CCNS(=O)(=O)Cc3ccccc3)O[C@H]2CO)cc1	nt	nt	nt	nt	i	nt
CCn1nc(C)c(Br)c1-c1nc(CS(=O)(=O)c2ccsc2)no1	i	56	i	i	i	i
CC(=O)Nc1sc(C)c(C)c1C(=O)OCC(=O)Nc1cccc(C)c1	66	i	i	i	i	i
CCOc1ccc(C2C(C#N)=C(N)Oc3cc(O)ccc32)cc1OCC (stereo not drawn)	i	i	i	58	i	i
CCCNC(=O)[C@@H]1[C@@H](CO)[C@@H]2Cn3c(ccc(-c4cccc(F)c4)c3=O)[C@H]1N2C(C)=O	nt	nt	nt	nt	i	nt
NC(=O)c1c(NC(=O)c2ccccc2)sc2c1CCN(Cc1ccccc1)C2	i	i	i	+	44	i
C[C@@H]1CCCCO[C@H](CN(C)C(=O)Nc2ccc(F)cc2)[C@H](C)CN([C@H](C)CO)C(=O)c2cc(NS(=O)(=O)c3ccc(F)cc3)ccc2O1	nt	nt	nt	nt	i	nt
O=C(C[C@H]1CC[C@@H]2[C@H](COC[C@@H](O)CN2S(=O)(=O)c2cccc(Cl)c2)O1)Nc1ccccc1	nt	nt	nt	nt	i	nt
NNc1nc(-c2ccccc2)cc(-c2ccccc2)n1	i	i	i	i	i	i
CCOc1ccc(-n2c(C)cc(C(=O)CCl)c2C)cc1	41	i	i	i	i	i
Cn1c(C(=O)O)c(C=O)c2ccccc21	i	i	i	i	i	i
C[C@H]1CN([C@@H](C)CO)C(=O)c2cc(-c3cccc(C#N)c3)cnc2O[C@@H]1CN(C)Cc1cccnc1	nt	nt	nt	nt	i	nt
COc1ccc(Oc2ccc(/C=N/NC(=O)c3cccnc3)cc2[N+](=O)[O-])cc1	i	i	i	i	i	i
CCOc1ccc(Nc2c3ccccc3nc3ccccc23)cc1	64	i	i	i	i	i
Cc1ccc(Cl)c2c(N=Nc3ccccc3)c(O)[nH]c12	i	i	i	i	27	i
COc1ccc(-c2cc(C(=O)Nc3ccc4c(c3)OCO4)no2)cc1	i	53.2	i	i	i	i
Cc1cc(C)c2cccc(N)c2n1	i	i	i	i	i	i
CCN(CC)CCNc1ccc(CO)c2oc3ccccc3c(=O)c12	43	nt	i	i	i	i
O=[N+]([O-])c1ccc(Nc2ccccc2)c2nonc12	i	i	i	i	i	i
COC(=O)C(=Cc1ccc(-c2ccsc2C(=O)OC)o1)C(=O)OC	35	i	i	i	i	i
C[C@H](CO)N1C[C@H](C)[C@H](CN(C)C(=O)Nc2ccc(C(F)(F)F)cc2)Oc2ccc(NS(=O)(=O)c3ccc(F)cc3)cc2C1=O	nt	nt	nt	nt	i	nt
Cc1ccc(CNCCCSc2ncccn2)cc1	i	60.0	i	i	i	i
COc1ccc(Oc2ccc(/C=C/C(=O)c3cccc(OC)c3)cc2[N+](=O)[O-])cc1	50	i	i	i	i	i
